In experiment [1] the test system is Saccharomyces cerevisiae. In words: Growth inhibition of isogenic rad52-deficient Saccharomyces cerevisiae FM588 at 1 to 100 uM after 24 hrs by spectrophotometry. It is filed as functional, organism-based.
The subject of experiment [2] is Saccharomyces cerevisiae. In words: Growth inhibition of Saccharomyces cerevisiae FM588 expressing wild type rad52 gene at 1 to 100 uM after 24 hrs by spectrophotometry. The experiment is classed as functional, organism-based.
The target of experiment [3] is DNA topoisomerase 2-alpha (Homo sapiens) (UniProt P11388). In words: Inhibition of human DNA topoisomerase 2alpha-mediated relaxation of supercoiled pRYG plasmid DNA assessed as formation of linearized DNA at 100 uM after 30 mins by agarose gel electrophoresis relative to vehicle-treated control in presence of ethidium bromide. Put shortly:
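Cleavage-complex assay set up as the Topo IIα relaxation reaction, but with 10 units of hTopoIIα added 1–3 min before 100 µM compound in 1% DMSO. Etoposide as positive control. Electrophoresis in TAE containing 0.5 µg/mL ethidium bromide to resolve the linearized intermediate.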

A further experiment deals with SK-BR-3. In words: Antiproliferative activity against human SKBR3 cells after 48 hrs by MTT assay. The experiment is classed as functional, cell-based. The conditions noted are these: SK-BR-3, 48 h. Put shortly:
(§1)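 Cells seeded at 10,000 per well; compound or vehicle (0.1% DMSO final) added 24 h after plating and left 48 h. MTT added at 0.5 mg/mL final for 3 h at 37 °C, formazan dissolved in SDS–HCl (20% SDS, 0.02 M HCl), absorbance at 570 nm. IC50 by non-linear regression; mean SD, n = 3.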
(In general: Formazan colour is commonly taken as a measure of viable cells.)

Another experiment relates to HEL. The experiment is described as follows: Antiproliferative activity against human HEL cells after 48 hrs by MTT assay. The experiment is classed as functional, cell-based. Put shortly:
as §1

Experiment [4] addresses DNA topoisomerase 2-alpha (Homo sapiens) (UniProt P11388). In words: Inhibition of human DNA topoisomerase 2alpha-mediated DNA cleavage assessed as decrease in relaxation of supercoiled pRYG plasmid at 60 uM after 30 mins by agarose gel electrophoresis. Put shortly: (§2)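 Human Topo IIα, 1–2 units, with 250 ng supercoiled pRYG and 1 mM ATP in 5 mM Tris-HCl pH 7.5, 12.5 mM NaCl, 1 mM MgCl2, 0.5 mM DTT, 10 µg/mL albumin. Compound added in DMSO, 1% final. Incubated 37 °C for 30 min, stopped with SDS/EDTA, proteinase K digestion. 1% agarose in TBE without ethidium bromide, stained afterwards. Inhibition scored at 100, 60 and 30 µM.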

The subject of experiment [5] is Saccharomyces cerevisiae. The experiment is described as follows: Induction of DNA repair in Saccharomyces cerevisiae W3749-14C harboring Rad52-YFP assessed as increase in Rad52 foci formation at 100 uM after 3 hrs. The experiment is classed as functional, organism-based. Put shortly:
(§3)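 RAD52-YFP yeast (W3749-14C) growing asynchronously treated 3 h at 25 °C with 100 µM compound in 1% DMSO; DMSO and phleomycin 25 µg/mL as controls. Cells micrographed. Mononucleated budded cells with bud over two-thirds mother size scored as G2-arrested. Foci per cell = total YFP foci / total cells.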

A further experiment has as its system MCF7. In words: Antiproliferative activity against human MCF7 cells after 48 hrs by MTT assay. The experiment is classed as functional, cell-based. The conditions noted are these: MCF7, 48 h. Put shortly:
as §1

Experiment [6] deals with T1, DNA topoisomerase 1 (Homo sapiens) (UniProt P11387).
T1 sequence (whole entry): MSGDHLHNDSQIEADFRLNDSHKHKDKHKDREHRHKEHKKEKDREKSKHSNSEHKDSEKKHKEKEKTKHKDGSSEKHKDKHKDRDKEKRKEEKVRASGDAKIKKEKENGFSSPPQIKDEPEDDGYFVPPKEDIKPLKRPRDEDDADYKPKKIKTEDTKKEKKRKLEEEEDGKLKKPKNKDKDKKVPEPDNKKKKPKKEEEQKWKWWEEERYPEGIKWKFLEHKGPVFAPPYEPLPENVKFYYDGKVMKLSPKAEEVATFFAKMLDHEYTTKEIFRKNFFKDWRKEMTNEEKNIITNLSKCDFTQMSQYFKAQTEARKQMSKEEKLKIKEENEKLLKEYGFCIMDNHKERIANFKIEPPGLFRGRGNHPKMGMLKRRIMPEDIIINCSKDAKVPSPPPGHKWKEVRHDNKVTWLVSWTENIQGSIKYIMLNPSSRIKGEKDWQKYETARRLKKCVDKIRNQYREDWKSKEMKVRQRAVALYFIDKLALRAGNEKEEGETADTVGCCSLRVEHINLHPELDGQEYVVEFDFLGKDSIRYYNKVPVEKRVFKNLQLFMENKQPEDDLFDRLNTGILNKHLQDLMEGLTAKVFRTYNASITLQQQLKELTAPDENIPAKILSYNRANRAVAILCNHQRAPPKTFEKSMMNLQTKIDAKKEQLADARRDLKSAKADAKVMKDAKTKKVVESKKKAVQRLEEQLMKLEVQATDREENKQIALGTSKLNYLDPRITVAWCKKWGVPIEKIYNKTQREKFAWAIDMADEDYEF
The experiment is described as follows: Inhibition of DNA topoisomerase 1 (unknown origin)-mediated DNA cleavage assessed as decrease in relaxation of supercoiled pBSKS plasmid at 1 00 uM after 30 mins by agarose gel electrophoresis.

For experiment [7], the target named is T1, DNA topoisomerase 1 (Homo sapiens). In words: Inhibition of DNA topoisomerase 1 (unknown origin)-mediated relaxation of supercoiled pBSKS plasmid DNA assessed as formation of nicked form of DNA at 1 00 uM after 30 mins by agarose gel electrophoresis in presence of ethidium bromide.
Experiment [8] addresses T2, Type II restriction enzyme XhoI (Xanthomonas vasicola) (UniProt Q9KVZ7).
T2 sequence (whole entry): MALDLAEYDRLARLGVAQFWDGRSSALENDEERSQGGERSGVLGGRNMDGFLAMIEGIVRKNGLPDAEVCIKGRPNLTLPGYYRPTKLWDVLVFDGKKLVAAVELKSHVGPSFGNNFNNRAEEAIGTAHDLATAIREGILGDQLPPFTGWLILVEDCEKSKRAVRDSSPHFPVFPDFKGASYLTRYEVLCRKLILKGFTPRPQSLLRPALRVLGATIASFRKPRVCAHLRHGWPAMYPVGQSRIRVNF
In words: Inhibition of Xanthomonas vasicola Xho1 assessed as inhibition of endonucleolytic cleavage of pBSKS plasmid DNA at 100 uM by agarose gel electrophoresis. Put shortly:
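XhoI digestion of pBSKS plasmid, which carries a single XhoI site, run like the Topo I reaction with compounds at 100 µM in 1% DMSO. Actinomycin D as intercalator control. Agarose gel separates supercoiled, nicked intermediate and linear product.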

Experiment [9] relates to Saccharomyces cerevisiae. The experiment is described as follows: Cell cycle arrest in Saccharomyces cerevisiae W3749-14C harboring RAD52-YFP assessed as accumulation at G2 Phase at 100 uM after 3 hrs. The experiment is classed as functional, organism-based. Put shortly:
as §3

For experiment [10], the target named is DNA topoisomerase 2-alpha (Homo sapiens) (UniProt P11388). In words: Inhibition of human DNA topoisomerase 2alpha-mediated DNA cleavage assessed as decrease in relaxation of supercoiled pRYG plasmid at 100 uM after 30 mins by agarose gel electrophoresis. Put shortly: as §2
Experiment [11] has the same target. The experiment is described as follows: Inhibition of human DNA topoisomerase 2alpha-mediated DNA cleavage assessed as decrease in relaxation of supercoiled pRYG plasmid at 30 uM after 30 mins by agarose gel electrophoresis. Put shortly: as §2

The source made the active and inactive calls. The rule behind the calls is not given here. A value given as a limit tells only on which side of the number the result lay.

Chain of DNA topoisomerase 2-alpha (Homo sapiens) (P11388 whole entry): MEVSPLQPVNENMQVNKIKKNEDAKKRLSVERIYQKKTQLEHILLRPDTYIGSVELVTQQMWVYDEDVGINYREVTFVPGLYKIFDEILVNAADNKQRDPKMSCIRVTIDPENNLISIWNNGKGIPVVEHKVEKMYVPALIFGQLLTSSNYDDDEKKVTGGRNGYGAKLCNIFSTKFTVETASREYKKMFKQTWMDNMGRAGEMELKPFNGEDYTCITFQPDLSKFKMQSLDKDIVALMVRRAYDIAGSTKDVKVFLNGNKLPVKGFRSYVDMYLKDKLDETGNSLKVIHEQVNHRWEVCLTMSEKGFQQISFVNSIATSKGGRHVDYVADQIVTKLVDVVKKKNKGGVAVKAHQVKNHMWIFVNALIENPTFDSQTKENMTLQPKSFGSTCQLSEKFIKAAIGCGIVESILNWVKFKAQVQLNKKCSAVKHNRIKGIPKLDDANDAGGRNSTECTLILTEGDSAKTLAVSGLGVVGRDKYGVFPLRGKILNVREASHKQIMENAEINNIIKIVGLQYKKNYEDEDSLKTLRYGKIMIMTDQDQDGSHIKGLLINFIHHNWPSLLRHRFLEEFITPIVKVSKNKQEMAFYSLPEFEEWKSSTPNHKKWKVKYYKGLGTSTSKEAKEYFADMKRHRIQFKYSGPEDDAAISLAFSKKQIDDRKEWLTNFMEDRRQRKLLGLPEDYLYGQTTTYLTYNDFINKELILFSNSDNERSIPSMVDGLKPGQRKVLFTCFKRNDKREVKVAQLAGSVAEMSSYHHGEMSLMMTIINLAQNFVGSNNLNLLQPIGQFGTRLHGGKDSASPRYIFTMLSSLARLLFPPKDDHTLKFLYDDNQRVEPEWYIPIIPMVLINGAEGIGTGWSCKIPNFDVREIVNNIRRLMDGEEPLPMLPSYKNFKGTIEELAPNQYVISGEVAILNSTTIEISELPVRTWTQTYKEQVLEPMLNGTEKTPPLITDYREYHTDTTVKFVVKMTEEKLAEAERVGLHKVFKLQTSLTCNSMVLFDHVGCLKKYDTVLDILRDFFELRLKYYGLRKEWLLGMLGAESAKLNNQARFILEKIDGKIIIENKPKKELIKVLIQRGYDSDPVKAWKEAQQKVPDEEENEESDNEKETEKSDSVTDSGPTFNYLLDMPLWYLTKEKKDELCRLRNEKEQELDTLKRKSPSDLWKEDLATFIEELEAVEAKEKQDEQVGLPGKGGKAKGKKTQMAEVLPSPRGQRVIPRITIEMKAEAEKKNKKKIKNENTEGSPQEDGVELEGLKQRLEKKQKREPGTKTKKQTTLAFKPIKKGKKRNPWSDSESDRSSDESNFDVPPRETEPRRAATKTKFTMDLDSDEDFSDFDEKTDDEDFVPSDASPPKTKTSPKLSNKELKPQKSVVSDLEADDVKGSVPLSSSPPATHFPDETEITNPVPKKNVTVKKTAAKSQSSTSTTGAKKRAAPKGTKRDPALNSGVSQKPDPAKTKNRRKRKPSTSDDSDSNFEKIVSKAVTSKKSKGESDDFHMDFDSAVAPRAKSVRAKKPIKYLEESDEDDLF

Usually IC50 stands for the concentration that inhibits the measured activity by half. A low value points to inhibition by little substance. Regarding `CN(C)CCN1C(=O)c2cccc3cc(N)cc(c23)C1=O` [AMONAFIDE], in the experiment on Saccharomyces cerevisiae [1], the “growth inhibition (GI)” value was “Active”. Besides, in the experiment with Saccharomyces cerevisiae [2], the “growth inhibition (GI)” value was “inactive”. The inhibition entry in experiment [3] and in experiment [4] was “Active” in each case. The concentration for half-maximal inhibition (IC50) in the experiment with SK-BR-3 is 7.4 µM; with HEL, 3.4 µM.
Consider `COc1cccc(-c2cc3c4c(cccc4c2)C(=O)N(CCN(C)C)C3=O)c1`, for which the outcome in the experiment on Saccharomyces cerevisiae [5] and in the experiment on Saccharomyces cerevisiae [9] was Active. Also, the concentration for half-maximal inhibition (IC50) in the experiment on MCF7 is 0.5 µM; with SK-BR-3, 0.3 µM; with HEL, 2.7 µM. Further, the inhibition result in [6], in [3], in [8] and in [4] was “Active” throughout. Moreover, the “growth inhibition (GI)” value in the experiment on Saccharomyces cerevisiae [2] is “Active”. For the same compound, in [7], the inhibition entry was “inactive”.
In the case of `COc1ccccc1-c1cc2c3c(cccc3c1)C(=O)N(CCN(C)C)C2=O`, the IC50 with MCF7 came out at 25.7 µM; in the experiment on SK-BR-3, 11.9 µM. In addition, the inhibition result in [10] is “Active”. The inhibition result in experiment [7] was “inactive”.
For the compound `COc1ccc(-c2ccc3cccc4c3c2C(=O)N(CCN(C)C)C4=O)cc1`, the 50% inhibitory concentration (IC50) in the experiment on MCF7 and with SK-BR-3 was greater than 30 µM in each case. The “growth inhibition (GI)” value in the experiment on Saccharomyces cerevisiae [1] is “inactive”. Moreover, the inhibition result in [10] and in [7] was “inactive” each time.
As for `COc1cccc(-c2ccc3cccc4c3c2C(=O)N(CCN(C)C)C4=O)c1`, the IC50 in the experiment with MCF7 and in the experiment with SK-BR-3 was greater than 30 µM throughout.
Turning to `COc1ccccc1-c1ccc2cccc3c2c1C(=O)N(CCN(C)C)C3=O`, the IC50 in the experiment with MCF7 and in the experiment on SK-BR-3 was 24 µM in each case. The inhibition entry in [10] and in experiment [7] was “inactive” in each case.
Take `COc1ccccc1-c1ccc2c3c(cccc13)C(=O)N(CCN(C)C)C2=O`: the concentration for half-maximal inhibition (IC50) in the experiment with MCF7 and with SK-BR-3 was greater than 30 µM in each case. In addition, the “growth inhibition (GI)” value in the experiment on Saccharomyces cerevisiae [1] is “inactive”. Further, the inhibition result in experiment [10] and in experiment [7] was “inactive” throughout.
For the compound `COc1ccc(-c2ccc3c4c(cccc24)C(=O)N(CCN(C)C)C3=O)cc1`, the 50% inhibitory concentration (IC50) was greater than 30 µM in the experiment on MCF7 and 27.6 µM in the experiment with SK-BR-3. Besides, the inhibition result in [6] and in experiment [4] was “Active” in each case. In addition, the inhibition result in [7] is “inactive”.
Turning to `CN(C)CCN1C(=O)c2cccc3cc(-c4cccc(O)c4)cc(c23)C1=O`, the “growth inhibition (GI)” value in the experiment with Saccharomyces cerevisiae [1] was “Active”. In addition, the inhibition entry in experiment [10] and in [3] was “Active” throughout. The IC50 stood at 4.4 µM in the experiment on SK-BR-3 and 7 µM in the experiment with HEL.
Turning to `CN(C)CCN1C(=O)c2cccc3cc(-c4cccc(N)c4)cc(c23)C1=O`, the “growth inhibition (GI)” value in the experiment on Saccharomyces cerevisiae [1] is “Active”. Besides, the inhibition result in [10] is “inactive”. For the same compound, in [3], the inhibition result was “Active”. For the same compound, the IC50 with SK-BR-3 was 14.2 µM; with HEL, 13.5 µM.
For the compound `CN(C)CCN1C(=O)c2cccc3cc(-c4ccccc4)cc(c23)C1=O`, the result with Saccharomyces cerevisiae [5] and with Saccharomyces cerevisiae [9] was Active. For the same compound, the “growth inhibition (GI)” value in the experiment with Saccharomyces cerevisiae [2] was “Active”. Further, the inhibition result in experiment [3] and in experiment [11] was “Active” in each case. In addition, the IC50 in the experiment with SK-BR-3 came out at 0.8 µM; with HEL, 6 µM.
For `COc1ccc(-c2cc3c4c(cccc4c2)C(=O)N(CCN(C)C)C3=O)cc1`, the IC50 in the experiment with MCF7 was 7.6 µM; in the experiment with SK-BR-3, 1.5 µM. In the experiment on Saccharomyces cerevisiae [1], the “growth inhibition (GI)” value is “Active”. Moreover, the inhibition result in [10] was “Active”. Further, in [7], the inhibition entry was “inactive”.
Take `CN(C)CCN1C(=O)c2cccc3cc(-c4cccc([N+](=O)[O-])c4)cc(c23)C1=O`: the result in the experiment with Saccharomyces cerevisiae [5] and in the experiment with Saccharomyces cerevisiae [9] was Active. Moreover, the “growth inhibition (GI)” value in the experiment with Saccharomyces cerevisiae [2] was “Active”. The inhibition entry in experiment [3] and in experiment [11] was “Active” throughout. In addition, the figures for the 50% inhibitory concentration (IC50) in the experiment on SK-BR-3 and in the experiment with HEL were 1.2 µM and 0.6 µM, respectively.
With `COc1cccc(-c2ccc3c4c(cccc24)C(=O)N(CCN(C)C)C3=O)c1`, the half-inhibitory concentration (IC50) with MCF7 and in the experiment with SK-BR-3 was greater than 30 µM in each case. The inhibition result in experiment [6] and in experiment [10] was “Active” in each case. The inhibition result in experiment [7] is “inactive”.
In the case of `CN(C)CCN1C(=O)c2cccc3cc(-c4cccc(C(F)(F)F)c4)cc(c23)C1=O`, the result in the experiment with Saccharomyces cerevisiae [5] and in the experiment with Saccharomyces cerevisiae [9] was Active. Also, in the experiment on Saccharomyces cerevisiae [2], the “growth inhibition (GI)” value is “Active”. Moreover, the inhibition result in [3] and in experiment [4] was “Active” in each case. Moreover, the IC50 came to 1.2 µM in the experiment on SK-BR-3 and 1.6 µM in the experiment with HEL.

Values taken from ChEMBL document CHEMBL2439982, “Synthesis and study of antiproliferative, antitopoisomerase II, DNA-intercalating and DNA-damaging activities of arylnaphthalimides” (Bioorg Med Chem, 2013).
